Measured values taken from ChEMBL document CHEMBL1129311, “Antitumor agents. 166. Synthesis and biological evaluation of 5,6,7,8-substituted-2-phenylthiochromen-4-ones” (J Med Chem, 1996).
Converted amounts (≈) assume the structure as drawn. The source made the active and inactive calls. The calls are words filed in the database; no cut-off is given here.

Key:
A549 = test: Effective dose against 50% reduction in Human lung carcinoma (A-549) cell number after 3-day incubation.; assay type: functional, cell-based
HCT-8 [1] = test: Effective dose against 50% reduction in Human ileocecal carcinoma (HCT-8) cell number after 3-day incubation.; assay type: functional, cell-based
KB [2] = test: Effective dose against 50% reduction in Human epidermoid carcinoma of the nasopharynx (KB) cell number after 3-day incubation; - indicates inactive; assay type: functional, cell-based
P388 [3] = test: Effective dose against 50% reduction in Murine leukemia (P-388) cell number after 3-day incubation; - indicates inactive; assay type: functional, cell-based; conditions: Mus musculus
TE-671 [4] = test: Effective dose against 50% reduction in Human CNS tumor (TE671) cell number after 3-day incubation; - indicates inactive; assay type: functional, cell-based
RPMI [5] = test: Effective dose against 50% reduction in Human melanoma (RPMI)cell number after 3-day incubation; - indicates inactive; assay type: functional, cell-based
[6] = molecular target: T1, DNA topoisomerase II (Homo sapiens) (UniProt P11388+Q02880); test: Inhibitory activity against human DNA topoisomerase II at dose 100 uM; assay type: protein assay
Outline: (§1)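 Topo II activity read as ATP-dependent unknotting of P4 DNA. Test compound at 100 µM; % inhibition is relative to enzyme and DNA control reactions. VP-16 served as the reference inhibitor.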

[7] = molecular target: T2, DNA topoisomerase 1 (Homo sapiens) (UniProt P11387); test: Inhibitory activity against human DNA topoisomerase I at dose 100 uM
T2 sequence (whole entry): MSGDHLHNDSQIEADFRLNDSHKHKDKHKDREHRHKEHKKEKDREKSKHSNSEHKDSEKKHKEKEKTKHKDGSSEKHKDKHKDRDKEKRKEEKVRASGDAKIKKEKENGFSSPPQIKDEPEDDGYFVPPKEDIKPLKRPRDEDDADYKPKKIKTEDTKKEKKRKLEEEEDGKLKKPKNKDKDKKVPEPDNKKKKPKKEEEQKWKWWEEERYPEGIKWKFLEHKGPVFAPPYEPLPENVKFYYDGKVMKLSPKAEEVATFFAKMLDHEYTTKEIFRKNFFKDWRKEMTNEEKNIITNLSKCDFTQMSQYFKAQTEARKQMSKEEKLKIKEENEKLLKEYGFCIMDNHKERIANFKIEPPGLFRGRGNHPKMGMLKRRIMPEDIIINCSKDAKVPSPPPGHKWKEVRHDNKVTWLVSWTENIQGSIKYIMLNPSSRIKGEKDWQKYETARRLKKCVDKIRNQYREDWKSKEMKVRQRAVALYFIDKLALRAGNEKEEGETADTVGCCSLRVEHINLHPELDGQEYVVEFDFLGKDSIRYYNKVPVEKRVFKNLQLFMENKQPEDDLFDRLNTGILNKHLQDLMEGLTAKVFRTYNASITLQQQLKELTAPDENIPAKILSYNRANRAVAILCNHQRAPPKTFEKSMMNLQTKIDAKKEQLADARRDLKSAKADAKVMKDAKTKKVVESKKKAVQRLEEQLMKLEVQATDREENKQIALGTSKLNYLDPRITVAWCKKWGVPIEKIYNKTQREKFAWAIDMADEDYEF
Outline: (§2)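 Topo I activity read as ATP-independent relaxation of supercoiled plasmid DNA. Test compound at 100 µM; % inhibition is relative to enzyme and DNA control reactions. Camptothecin served as the positive inhibitor control.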

H9 [8] = test: Effective dose against growth of HIV infected H9 lymphocytes; assay type: functional; conditions: Homo sapiens, read-out: ED50 (the source's name)
H9 [9] = test: Inhibitory activity against growth of uninfected H9 lymphocytes; assay type: functional, cell-based; conditions: Homo sapiens
Outline: (§3)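 Uninfected H9 cultures exposed to compound diluted in medium for 4 days at 37 °C. Cell density counted in a Coulter counter; IC₅₀ determined.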

P388 [10] = test: Effective dose against 50% reduction in Murine leukemia (P-388) cell number after 3-day incubation; assay type: functional; conditions: Mus musculus, P388, 72 h; read-out: ED50 (the source's name)
RPMI [11] = test: Effective dose against 50% reduction in Human melanoma (RPMI)cell number after 3-day incubation; assay type: functional; conditions: 72 h, read-out: ED50 (the source's name)
TE-671 [12] = test: Effective dose against 50% reduction in Human CNS tumor (TE671) cell number after 3-day incubation; assay type: functional; conditions: TE-671, 72 h, read-out: ED50 (the source's name)
[13] = Therapeutic index valued has been determined in H9 cells; assay type: cell-based; conditions: human, read-out: Therapeutic index
KB [14] = test: Cellular protein-linked DNA breaks in KB oral carcinoma cell culture treated in triplicate at 50 uM for 1 hr; assay type: functional, Homo sapiens
Outline: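 Read-out is potassium-SDS precipitable cpm in treated KB cultures, expressed as fold.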

KB [15] = test: Effective dose against 50% reduction in Human epidermoid carcinoma of the nasopharynx (KB) cell number after 3-day incubation; assay type: functional; conditions: 72 h, read-out: ED50 (the source's name)
H9 [16] = test: Effective dose against H9 cell lines; assay type: functional, cell-based; conditions: Homo sapiens
H9 [17] = test: Effective dose required to inhibit virus replication growth by 50%; assay type: functional; conditions: Homo sapiens, H9, read-out: ED50
H9 [18] = test: Inhibitory concentration required to inhibit uninfected growth of H9 lymphocytes by 50%; assay type: functional, cell-based; conditions: Homo sapiens; outline: as §3
[19] = molecular target: T2, DNA topoisomerase 1 (Homo sapiens); test: Inhibitory activity against Human DNA topoisomerase I at dose 100 uM; outline: as §2
[20] = molecular target: T1, DNA topoisomerase II (Homo sapiens); test: Inhibitory activity against Human DNA topoisomerase II at dose 100 uM; assay type: protein assay; outline: as §1
HCT-8 [21] = test: Effective dose against 50% reduction in Human ileocecal carcinoma (HCT-8) cell number after 3-day incubation; assay type: functional; conditions: HCT-8, 72 h, read-out: ED50 (the source's name)
H9 [22] = test: Effective dose against growth of HIV infected H9 lymphocytes by 50%; assay type: functional; conditions: Homo sapiens, read-out: ED50 (the source's name)
H9 [23] = test: Inhibitory activity against growth of uninfected H9 lymphocytes by 50%; assay type: functional, cell-based; conditions: Homo sapiens; outline: as §3
KB [24] = test: Effective dose against Human epidermoid carcinoma of the nasopharynx; - indicates inactive; assay type: functional, cell-based
RPMI [25] = test: Effective dose against 50% reduction in Human melanoma(RPMI) cell number after 3-day incubation; assay type: functional; conditions: 72 h, read-out: ED50 (the source's name)
[26] = system: Medulloblastoma tumour cell line; test: Effective dose against medulloblastoma tumor cell lines; assay type: functional; conditions: read-out: ED50 (the source's name)

SMILES | ED50 (A549) | ED50 (HCT-8 [1]) | ED50 (KB [2]) | ED50 (P388 [3]) | ED50 (TE-671 [4]) | ED50 (RPMI [5]) | EC50 (H9 [8]) [µg/mL] | IC50 (H9 [9]) [µg/mL] | selectivity ratio [13] | further results
COc1ccc2sc(-c3ccccc3)cc(=O)c2c1 | inactive | inactive | inactive | inactive | inactive | inactive |  |  |  | 
CC(=O)Oc1cc2sc(-c3ccccc3)cc(=O)c2cc1OC(C)=O | inactive | inactive |  |  |  |  | 0.65 (≈ 1.83 µM) | 3 (≈ 8.47 µM) | 4.6 | inhibition [6]: 100%; inhibition [7]: 0%; EC50 (P388 [10]): 4.83 µg/mL (≈ 13.6 µM); EC50 (RPMI [11]): 5.5 µg/mL (≈ 15.5 µM); EC50 (TE-671 [12]): 4.58 µg/mL (≈ 12.9 µM); Activity (KB [14]): 1; EC50 (KB [15]): 5.5 µg/mL (≈ 15.5 µM)
O=c1cc(-c2ccccc2)oc2cc(O)cc(O)c12 [CHRYSIN] |  |  |  |  |  |  |  |  | 9 | EC50 (H9 [16]): 5 µM
Nc1cccc2c(=O)cc(-c3ccccc3)sc12 | inactive | inactive | inactive |  | inactive |  | 4 (≈ 15.8 µM) | 15 (≈ 59.2 µM) | 3.8 | EC50 (P388 [10]): 7.46 µg/mL (≈ 29.4 µM); EC50 (RPMI [11]): 5.5 µg/mL (≈ 21.7 µM)
Cc1cn([C@H]2C[C@H](N=[N+]=[N-])[C@@H](CO)O2)c(=O)[nH]c1=O [ZIDOVUDINE] |  |  |  |  |  |  |  |  |  | EC50 (H9 [17]): 0.04 µM; IC50 (H9 [18]): 2000 µM
CC(=O)Oc1ccc2c(=O)cc(-c3ccccc3)sc2c1 | inactive | inactive | inactive | inactive | inactive | inactive | 80 (≈ 270 µM) | 45 (≈ 152 µM) | 0.6 | 
O=c1cc(-c2ccccc2)sc2cccc(O)c12 | inactive | inactive | inactive | inactive | inactive | inactive |  |  |  | 
O=c1cc(-c2ccccc2)[s+]([O-])c2ccccc12 (centres undefined) | inactive |  |  |  |  |  |  |  |  | inhibition [19]: 100%; inhibition [20]: 0%; EC50 (HCT-8 [21]): 5.79 µg/mL (≈ 22.8 µM); EC50 (P388 [10]): 1.18 µg/mL (≈ 4.64 µM); EC50 (RPMI [11]): 5.5 µg/mL (≈ 21.6 µM); EC50 (TE-671 [12]): 3.66 µg/mL (≈ 14.4 µM); Activity (KB [14]): 1; EC50 (KB [15]): 5.5 µg/mL (≈ 21.6 µM)
O=c1cc(-c2ccccc2)sc2cc(O)ccc12 | inactive | inactive | inactive | inactive | inactive | inactive | 7 (≈ 27.5 µM) | 40 (≈ 157 µM) | 5.7 | 
COc1cccc2sc(-c3ccccc3)cc(=O)c12 | inactive | inactive |  | inactive | inactive |  |  |  | 1 | EC50 (H9 [22]): 7 µg/mL (≈ 26.1 µM); IC50 (H9 [23]): 7 µg/mL (≈ 26.1 µM); ED50 (KB [24]): inactive; EC50 (RPMI [25]): 5.5 µg/mL (≈ 20.5 µM)
COc1cc(-c2oc3c(OC)c(OC)c(OC)c(O)c3c(=O)c2OC)ccc1O |  |  |  |  |  |  |  |  |  | EC50 [26]: 0.99 µg/mL (≈ 2.45 µM)
